Laboratory results reported in ChEMBL document CHEMBL4257561, “7-Deacetyl-10-alkylthiocolchicine derivatives - new compounds with potent anticancer and fungicidal activity” (Medchemcomm, 2018).
pIC50: −log10 of the molar value. Values after ≈ are worked out from the molar mass of the structure shown.

Tests used:
[1] = tested on: Aspergillus niger; assay: microbe, parasite or virus in culture; assay type: functional; conditions: van Tiegen BAM4 ATCC 6275, 168 h
[2] = tested on: Aspergillus versicolor; assay: microbe, parasite or virus in culture; assay type: functional; conditions: BAM8 ATCC 11730, 168 h
[3] = tested on: Paecilomyces variotii; assay: microbe, parasite or virus in culture; assay type: functional; conditions: BAM19 ATCC 18502, 168 h
[4] = tested on: Talaromyces funiculosus; assay: microbe, parasite or virus in culture; assay type: functional; conditions: BAM22 ATCC 11797, 168 h
[5] = tested on: Trichoderma viride; assay: Antifungal activity against Trichoderma viride Pers after 7 days by microtiter method; assay type: functional; conditions: 168 h
[6] = tested on: Penicillium cyclopium; assay: Antifungal activity against Penicillium cyclopium Westling after 7 days by microtiter method; assay type: functional; conditions: 168 h
[7] = tested on: Aureobasidium pullulans; assay: microbe, parasite or virus in culture; assay type: functional; conditions: BAM10 ATCC 9348, 168 h
[8] = tested on: Chaetomium globosum; assay: microbe, parasite or virus in culture; assay type: functional; conditions: BAM12 ATCC 6205, 168 h
[9] = tested on: MCF7; assay: cells; assay type: functional, cell-based; conditions: Homo sapiens, MCF7, 72 h
[10] = tested on: MDA-MB-231; assay: cells; assay type: functional, cell-based; conditions: Homo sapiens, MDA-MB-231, 72 h
[11] = tested on: DLD-1; assay: cells; assay type: functional, cell-based; conditions: Homo sapiens, DLD-1, 72 h
[12] = tested on: LoVo; assay: cells; assay type: functional, cell-based; conditions: Homo sapiens, 72 h
[13] = cells; assay type: cell-based; conditions: Homo sapiens, 72 h
[14] = tested on: SK-OV-3; assay: cells; assay type: functional, cell-based; conditions: Homo sapiens, SK-OV-3, 72 h
[15] = tested on: SK-OV-3; assay: cells; assay type: functional, cell-based; conditions: Homo sapiens, SK-OV-3, 72 h; remark: listed apart in the source
[16] = tested on: Aspergillus niger; assay: Fungicidal activity against Aspergillus niger van Tiegen BAM4 ATCC 6275 after 7 days by microtiter method; assay type: functional; conditions: van Tiegen BAM4 ATCC 6275, 168 h
In short: (§1)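 Single-spore isolates kept on PDA slants. Spore suspensions ([…] CFU/mL) taken from two-week slants. Compound stock was 10 mg in 200 µL methanol; 10 µL of stock added to 100 µL PDA (39 g/L) per well, then 10 µL spores. Incubated aerobically 7 days, 28±1°C, RH >95%, dark. Growth scored on a three-point scale (+/±/−). Triplicates, with untreated and IPBC controls.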

[17] = tested on: Aspergillus versicolor; assay: Fungicidal activity against Aspergillus versicolor BAM8 ATCC 11730 after 7 days by microtiter method; assay type: functional; conditions: BAM8 ATCC 11730, 168 h
In short: as §1

[18] = tested on: Paecilomyces variotii; assay: Fungicidal activity against Paecilomyces variotii BAM19 ATCC 18502 after 7 days by microtiter method; assay type: functional; conditions: BAM19 ATCC 18502, 168 h
In short: as §1

[19] = tested on: Talaromyces funiculosus; assay: Fungicidal activity against Penicillium funiculosum BAM22 ATCC 11797 after 7 days by microtiter method; assay type: functional; conditions: BAM22 ATCC 11797, 168 h
In short: as §1

[20] = tested on: Trichoderma viride; assay: Fungicidal activity against Trichoderma viride Pers after 7 days by microtiter method; assay type: functional; conditions: 168 h
In short: as §1

[21] = tested on: Penicillium cyclopium; assay: Fungicidal activity against Penicillium cyclopium Westling after 7 days by microtiter method; assay type: functional; conditions: 168 h
In short: as §1

[22] = tested on: Aureobasidium pullulans; assay: Fungicidal activity against Aureobasidium pullulans BAM10 ATCC 9348 after 7 days by microtiter method; assay type: functional; conditions: BAM10 ATCC 9348, 168 h
In short: as §1

[23] = tested on: Chaetomium globosum; assay: Fungicidal activity against Chaetomium globosum BAM12 ATCC 6205 after 7 days by microtiter method; assay type: functional; conditions: BAM12 ATCC 6205, 168 h
In short: as §1

SMILES	MFC [1] [µg/mL]	MFC [2] [µg/mL]	MFC [3] [µg/mL]	MFC [4] [µg/mL]	MFC [5] [µg/mL]	MIC [6] [µg/mL]	MIC [7] [µg/mL]	MIC [8] [µg/mL]	pIC50 [11]	pIC50 [12]	pIC50 [13]	pIC50 [14]	pIC50 [15]	MFC [16] [µg/mL]	MFC [17] [µg/mL]	MFC [18] [µg/mL]	MFC [19] [µg/mL]	MFC [20] [µg/mL]	MFC [21] [µg/mL]	MFC [22] [µg/mL]	further results
CCCSc1ccc2c(cc1=O)[C@@H](NC(C)=O)CCc1cc(OC)c(OC)c(OC)c1-2	> 4000	> 4000	> 4000	> 4000	> 4000	> 4000	> 4000	> 4000													
CCCCSc1ccc2c(cc1=O)[C@@H](N)CCc1cc(OC)c(OC)c(OC)c1-2	> 4000	> 4000	1000 (≈ 2410 µM)	1000 (≈ 2410 µM)	2000 (≈ 4810 µM)	260 (≈ 626 µM)	260 (≈ 626 µM)	130 (≈ 313 µM)	6.14	5.73	5.66	8.05	7.21	> 4000	> 4000	1000 (≈ 2410 µM)	1000 (≈ 2410 µM)	2000 (≈ 4810 µM)	260 (≈ 626 µM)	260 (≈ 626 µM)	pIC50 [9]: 5.84; pIC50 [10]: 5.38; MFC [23]: 130 µg/mL (≈ 313 µM)
CCSc1ccc2c(cc1=O)[C@@H](N)CCc1cc(OC)c(OC)c(OC)c1-2	> 4000	> 4000	> 4000	> 4000	> 4000	> 4000	> 4000	> 4000	6.29	6.41	6.82	6.52	6.39								pIC50 [9]: 5.79; pIC50 [10]: 5.45
CCSc1ccc2c(cc1=O)[C@@H](NC(C)=O)CCc1cc(OC)c(OC)c(OC)c1-2	> 4000	> 4000	> 4000	> 4000	> 4000	> 4000	> 4000	> 4000													
CCCCSc1ccc2c(cc1=O)[C@@H](NC(C)=O)CCc1cc(OC)c(OC)c(OC)c1-2	> 4000	> 4000	> 4000	> 4000	> 4000	> 4000	> 4000	> 4000													
COc1cc2c(c(OC)c1OC)-c1ccc(SC(C)C)c(=O)cc1[C@@H](NC(C)=O)CC2	> 4000	> 4000	> 4000	> 4000	> 4000	> 4000	> 4000	> 4000													
CCCSc1ccc2c(cc1=O)[C@@H](N)CCc1cc(OC)c(OC)c(OC)c1-2	> 4000	> 4000	1000 (≈ 2490 µM)	2000 (≈ 4980 µM)	2000 (≈ 4980 µM)	2000 (≈ 4980 µM)	> 4000	> 4000	5.47	5.42	6.17	7.66	7.34	> 4000	> 4000	1000 (≈ 2490 µM)	2000 (≈ 4980 µM)	2000 (≈ 4980 µM)	2000 (≈ 4980 µM)	> 4000	pIC50 [9]: 5.68; pIC50 [10]: 5.37; MFC [23]: > 4000 µg/mL
COc1cc2c(c(OC)c1OC)-c1ccc(SC(C)C)c(=O)cc1[C@@H](N)CC2	> 4000	> 4000	1000 (≈ 2490 µM)	1000 (≈ 2490 µM)	2000 (≈ 4980 µM)	500 (≈ 1250 µM)	260 (≈ 648 µM)	130 (≈ 324 µM)	5.20	6.89	5.77	8.40	7.57	> 4000	> 4000	1000 (≈ 2490 µM)	1000 (≈ 2490 µM)	2000 (≈ 4980 µM)	500 (≈ 1250 µM)	260 (≈ 648 µM)	pIC50 [9]: 5.31; pIC50 [10]: 5.30; MFC [23]: 130 µg/mL (≈ 324 µM)
O=C(/C=C/c1ccccc1)c1ccccc1 [CHALCONE]	65 (≈ 312 µM)	2000 (≈ 9600 µM)	1000 (≈ 4800 µM)	130 (≈ 624 µM)	500 (≈ 2400 µM)	260 (≈ 1250 µM)	500 (≈ 2400 µM)	130 (≈ 624 µM)						65 (≈ 312 µM)	2000 (≈ 9600 µM)	1000 (≈ 4800 µM)	130 (≈ 624 µM)	500 (≈ 2400 µM)	260 (≈ 1250 µM)	500 (≈ 2400 µM)	MFC [23]: 130 µg/mL (≈ 624 µM)
COc1cc2c(c(OC)c1OC)-c1ccc(OC)c(=O)cc1[C@@H](NC(C)=O)CC2 [COLCHICINE]	> 4000	> 4000	> 4000	> 4000	> 4000	> 4000	0.001 (≈ 0.0025 µM)	> 4000	7.37	6.92	6.23	6.70	6.68	> 4000	> 4000	> 4000	> 4000	> 4000	> 4000	0.001 (≈ 0.0025 µM)	pIC50 [9]: 7.39; pIC50 [10]: 7.60; MFC [23]: > 4000 µg/mL
COc1cccc2c1C(=O)c1c(O)c3c(c(O)c1C2=O)C[C@@](O)(C(=O)CO)C[C@@H]3O[C@H]1C[C@H](N)[C@H](O)[C@H](C)O1 [DOXORUBICIN]									6.84	7.11	6.07	7.49	6.89								
CCCCNC(=O)OCC#CI [IODOCARB]	2 (≈ 7.12 µM)	2 (≈ 7.12 µM)	2 (≈ 7.12 µM)	2 (≈ 7.12 µM)	100 (≈ 356 µM)	2 (≈ 7.12 µM)	1 (≈ 3.56 µM)	5 (≈ 17.8 µM)						2 (≈ 7.12 µM)	2 (≈ 7.12 µM)	2 (≈ 7.12 µM)	2 (≈ 7.12 µM)	100 (≈ 356 µM)	2 (≈ 7.12 µM)	1 (≈ 3.56 µM)	MFC [23]: 5 µg/mL (≈ 17.8 µM)
